From ChEMBL document CHEMBL4270638, “Sulfonyl-containing phenyl-pyrrolyl pentane analogues: Novel non-secosteroidal vitamin D receptor modulators with favorable physicochemical properties, pharmacokinetic properties and anti-tumor activity” (Eur J Med Chem, 2018)
Values after ≈ are worked out from the molar mass of the structure shown. Active and inactive are the calls of the source. The calls are words filed in the database; no cut-off is given here.

How the values were obtained:
[1] = tested on: MCF7; experiment: Antiproliferative activity against human MCF7 cells expressing VDR siRNA assessed as reduction in BrdU incorporation after 16 hrs by ELISA; type: functional, cell-based; conditions: MCF7, 16 h
[2] = tested on: MCF7; experiment: Cell cycle arrest in human MCF7 cells expressing VDR siRNA assessed as accumulation at G2/M phase at 1 uM after 24 hrs by propidium iodide staining based flow cytometry (reference value: 17.57%); type: functional
[3] = tested on: MCF7; experiment: Cell cycle arrest in human MCF7 cells expressing VDR siRNA assessed as accumulation at S phase at 1 uM after 24 hrs by propidium iodide staining based flow cytometry (reference value: 32%); type: functional
[4] = tested on: MCF7; experiment: Induction of apoptosis in human MCF7 cells expressing scrambled siRNA assessed as early apoptotic cells at 1 uM after 24 hrs by Annexin-V-FITC/propidium iodide staining based flow cytometry (reference value: 0.93%); type: functional
[5] = tested on: MCF7; experiment: Induction of apoptosis in human MCF7 cells expressing VDR siRNA assessed as live cells at 1 uM after 24 hrs by Annexin-V-FITC/propidium iodide staining based flow cytometry (reference value: 98.35%); type: functional
[6] = tested on: MCF7; experiment: Induction of apoptosis in human MCF7 cells expressing VDR siRNA assessed as early apoptotic cells at 1 uM after 24 hrs by Annexin-V-FITC/propidium iodide staining based flow cytometry (reference value: 0.49%); type: functional
[7] = tested on: MCF7; experiment: Induction of apoptosis in human MCF7 cells expressing VDR siRNA assessed as necrotic cells at 1 uM after 24 hrs by Annexin-V-FITC/propidium iodide staining based flow cytometry (reference value: 0.15%); type: functional
[8] = tested on: MCF7; experiment: Induction of apoptosis in human MCF7 cells assessed as upregulation of p21 expression at 1 uM after 24 hrs by Western blot analysis; type: functional, cell-based
How it was run: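 MCF-7 cells treated at 1 µM for 24 h. Lysates resolved by 10% SDS-PAGE and transferred to PVDF. Probed with rabbit anti-p21, anti-p27 and anti-Bax antibodies, with mouse anti-β-actin as loading control. HRP-conjugated secondary antibodies; bands detected on an infrared scanner.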

[9] = Solubility of the compound in water at pH 7.4 by HPLC method; type: physicochemical
How it was run: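 Aqueous solubility measured at pH 7.4, with samples quantified by HPLC.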

[10] = Mean residence time in Sprague-Dawley rat at 5 mg/kg, iv by HPLC method; type: ADME, organism-based; conditions: in vivo
How it was run: (§1)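 Male Sprague-Dawley rats, 180–220 g, n = 3 per group. Dosed iv at 5 mg/kg or ip at 20 mg/kg in ethanol/EL/saline (1:1:18). Plasma sampled at 0, 0.083, 0.167, 0.25, 0.5, 1, 2, 4, 8, 12 and 24 h and centrifuged 12000 rpm for 10 min. Plasma drug measured by HPLC; parameters by PK modelling; mean ± SD.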

[11] = Clearance in Sprague-Dawley rat at 5 mg/kg, iv by HPLC method; type: ADME, organism-based; conditions: in vivo; how it was run: as §1
[12] = Half life in Sprague-Dawley rat at 20 mg/kg, ip by HPLC method; type: ADME, organism-based; conditions: in vivo; how it was run: as §1
[13] = Mean residence time in Sprague-Dawley rat at 20 mg/kg, ip by HPLC method; type: ADME, organism-based; conditions: in vivo; how it was run: as §1
[14] = Bioavailability in Sprague-Dawley rat at 20 mg/kg, ip by HPLC method; type: ADME, organism-based; conditions: in vivo; how it was run: as §1
[15] = tested on: MCF7; experiment: Antitumor activity against human MCF7 cells xenografted in Balb/c nude mouse assessed as reduction in tumor growth at 10 mg/kg, ip administered three times a week for three weeks starting from day 7 after tumor cell inoculation; type: functional, organism-based
How it was run: (§2)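 […] BALB/c-nu mice, 10 weeks old. 1×10^7 MCF-7 cells injected into the left fourth mammary fat pad; dosing began at about 50 mm3 tumour volume (day 7), n = 5 per group. Dosed ip at 10 mg/kg in ethanol/EL/saline 1:1:18, three times weekly for three weeks. Tumour volume by calipers = length × width² × 0.5; tumour weight and body weight recorded.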

[16] = tested on: Mus musculus; experiment: Toxicity in Balb/c nude mouse xenografted with human MCF7 cells assessed as effect on body weight at 10 mg/kg, ip administered three times a week for three weeks starting from day 7 after tumor cell inoculation; type: organism-based; conditions: in vivo; how it was run: as §2
[17] = tested on: MCF7; experiment: Antitumor activity against human MCF7 cells xenografted in Balb/c nude mouse assessed as increase in p27 expression at 10 mg/kg, ip administered three times a week for three weeks starting from day 7 after tumor cell inoculation by immunohistochemical analysis; type: functional, organism-based
[18] = tested on: MCF7; experiment: Antitumor activity against human MCF7 cells xenografted in Balb/c nude mouse assessed as increase in Bax expression at 10 mg/kg, ip administered three times a week for three weeks starting from day 7 after tumor cell inoculation by immunohistochemical analysis; type: functional, organism-based

## CCN(CC)CCNC(=O)c1cc(C(CC)(CC)c2ccc(OCS(=O)(=O)c3ccccc3)c(C)c2)cn1CC
[1]
  IC50: > 50 µM
[2]
  Activity: 19.02%
[3]
  Activity: 26.36%
[4]
  Activity: 1.21%
[5]
  Activity: 97.48%
[6]
  Activity: 0.7%
[7]
  Activity: 0.25%
[8]
  Activity: Active
[9]
  solubility: 85.3 µg/mL (≈ 150 µM)
[10]
  MRT: 9.72 h
[11]
  clearance: 11.2 mL/min
[12]
  half-life: 7.65 h
[13]
  MRT: 11.9 h
[14]
  bioavailability: 40.3%
[15]
  Activity: Active
[16]
  Activity: Non-Toxic
[17]
  Activity: Active
[18]
  Activity: Active

## CCN(CC)CCNC(=O)c1ccc(C(CC)(CC)c2ccc(OCSC)c(C)c2)n1CC
[1]
  IC50: > 50 µM
[2]
  Activity: 16.01%
[3]
  Activity: 32.42%
[4]
  Activity: 1.31%
[5]
  Activity: 97.35%
[6]
  Activity: 0.47%
[7]
  Activity: 0.51%
[8]
  Activity: Active
[9]
  solubility: 74.6 µg/mL (≈ 157 µM)
[10]
  MRT: 8.08 h
[11]
  clearance: 7 mL/min
[12]
  half-life: 10.8 h
[13]
  MRT: 15.7 h
[14]
  bioavailability: 43.2%
[15]
  Activity: Active
[16]
  Activity: Non-Toxic
[17]
  Activity: Active
[18]
  Activity: Active
